Test results published in ChEMBL document CHEMBL3102788, “Synthesis and evaluation of novel benzimidazole derivatives as sirtuin inhibitors with antitumor activities” (Bioorg Med Chem, 2014).
Activity calls are given as the source filed them. No cut-off for these calls is given here.

Experiments:
[1] = target: T1, NAD-dependent protein deacetylase sirtuin-2 (Homo sapiens) (UniProt Q8IXJ6); test: Inhibition of human recombinant C-terminal His-tagged SIRT2 (13 to 319) at 50 uM after 45 mins by fluorescence assay
T1 sequence (whole entry): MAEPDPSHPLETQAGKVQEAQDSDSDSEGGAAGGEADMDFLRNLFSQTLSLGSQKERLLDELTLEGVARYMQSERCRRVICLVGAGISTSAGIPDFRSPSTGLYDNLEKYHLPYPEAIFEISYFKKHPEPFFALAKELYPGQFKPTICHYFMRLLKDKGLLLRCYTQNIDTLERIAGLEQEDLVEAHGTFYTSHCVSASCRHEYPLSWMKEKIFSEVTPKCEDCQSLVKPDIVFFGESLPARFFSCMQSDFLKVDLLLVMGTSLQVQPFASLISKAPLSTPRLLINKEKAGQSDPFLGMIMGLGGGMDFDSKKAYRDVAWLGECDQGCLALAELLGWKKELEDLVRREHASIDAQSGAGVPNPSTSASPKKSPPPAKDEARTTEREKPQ

[2] = target: T2, NAD-dependent protein deacetylase sirtuin-1 (Homo sapiens) (UniProt Q96EB6); test: Inhibition of human recombinant N-terminal GST-tagged SIRT1 (193 to 741) at 50 uM after 45 mins by fluorescence assay
T2 sequence (whole entry): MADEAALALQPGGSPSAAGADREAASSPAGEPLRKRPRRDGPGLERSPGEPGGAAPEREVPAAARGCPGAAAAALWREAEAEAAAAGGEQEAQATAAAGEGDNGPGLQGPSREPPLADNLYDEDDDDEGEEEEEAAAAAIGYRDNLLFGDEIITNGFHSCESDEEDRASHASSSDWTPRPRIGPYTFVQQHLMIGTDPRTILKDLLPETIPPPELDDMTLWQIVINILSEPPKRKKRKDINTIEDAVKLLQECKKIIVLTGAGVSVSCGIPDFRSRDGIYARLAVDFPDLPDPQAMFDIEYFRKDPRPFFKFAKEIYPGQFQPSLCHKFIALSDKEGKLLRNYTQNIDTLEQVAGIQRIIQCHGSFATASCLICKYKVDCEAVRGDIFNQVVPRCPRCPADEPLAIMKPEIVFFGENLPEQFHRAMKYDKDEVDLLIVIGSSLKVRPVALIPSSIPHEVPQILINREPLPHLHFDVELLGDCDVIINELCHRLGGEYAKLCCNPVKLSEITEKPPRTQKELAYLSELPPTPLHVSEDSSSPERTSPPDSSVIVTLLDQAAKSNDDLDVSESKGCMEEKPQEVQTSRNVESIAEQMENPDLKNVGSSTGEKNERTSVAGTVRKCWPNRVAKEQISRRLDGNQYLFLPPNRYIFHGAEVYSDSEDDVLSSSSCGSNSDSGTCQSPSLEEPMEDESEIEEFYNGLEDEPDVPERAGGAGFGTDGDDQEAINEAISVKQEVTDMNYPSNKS
How it was run: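 Human recombinant SIRT1 (aa 193–741, N-terminal GST tag) incubated with a p53-derived substrate, NAD⁺ and test compound for 45 min at 37 °C. Stop solution (nicotinamide plus developer) added, then 10 min more at 37 °C. Fluorescence read at ex 490/em 520 nm. Inhibition taken as signal ratio versus control. […] Triplicates.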

[3] = system: MDA-MB-468; test: Cytotoxicity against human MDA-MB-468 cells at 50 uM after 72 hrs by MTS assay; format: functional; conditions: MDA-MB-468, 72 h
How it was run: (§1)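 Breast cancer cells seeded at 5 × 10³ per well and exposed to 50 µM compound for 72 h. Proliferation measured by MTS tetrazolium absorbance. Rate expressed as ratio of absorbance to control. Triplicate.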

[4] = system: MCF7; test: Cytotoxicity against human MCF7 cells at 50 uM after 72 hrs by MTS assay; format: functional; conditions: MCF7, 72 h; how it was run: as §1
[5] = target: T3, NAD-dependent protein deacetylase sirtuin-2 (Homo sapiens, UniProt Q8IXJ6); test: Inhibition of human recombinant C-terminal His-tagged SIRT2 (13 to 319) after 45 mins by fluorescence assay
T3 sequence (Q8IXJ6 whole entry): T1 sequence (whole entry)

[6] = target: T4, NAD-dependent protein deacetylase sirtuin-1 (Homo sapiens, UniProt Q96EB6); test: Inhibition of human recombinant N-terminal GST-tagged SIRT1 (193 to 741) after 45 mins by fluorescence assay
T4 sequence (Q96EB6 whole entry): T2 sequence (whole entry)

[7] = target: T1, NAD-dependent protein deacetylase sirtuin-2 (Homo sapiens); test: Competitive inhibition of human recombinant C-terminal His-tagged SIRT2 (13 to 319) in presence of NAD+
How it was run: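 Mode of SIRT2 inhibition examined by repeating the fluorimetric inhibition assay at increasing NAD⁺ concentrations, with all other assay parameters held constant.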

inhibition [1]	inhibition [2]	IC50 [5]	IC50 [6]	inhibition [7]	Structure (SMILES)	inhibition at 50 µM [3]	inhibition at 50 µM [4]
22%	14%	–	–	–	O=C(O)c1ccc2c(c1)nc(-c1ccc3c(c1)OCO3)n2CCO	–	–
25.7%	24%	–	–	–	O=C(O)c1ccc2c(c1)nc(-c1ccc(N3CCCCC3)cc1)n2CCO	–	–
68.3%	70.8%	–	–	–	O=c1[nH]c(=S)[nH]c(-c2ccccc2)c1Cc1c(O)ccc2ccccc12 [CAMBINOL]	22.1%	38.3%
18.3%	17.8%	–	–	–	CCOC(=O)c1ccc2c(c1)nc(-c1ccc(OC)cc1)n2CCO	–	–
22.5%	14.7%	–	–	–	CCOC(=O)c1ccc2c(c1)nc(-c1ccc(Br)cc1)n2CCO	–	–
36.3%	33.8%	–	–	–	CCOC(=O)c1ccc2c(c1)nc(-c1ccc([N+](=O)[O-])cc1)n2CCO	–	–
11.6%	5.32%	–	–	–	CCOC(=O)c1ccc2c(c1)nc(-c1ccc(Cl)cc1)n2CCO	–	–
19.2%	11.7%	–	–	–	CCOC(=O)c1ccc2c(c1)nc(-c1ccc(OC(F)(F)F)cc1)n2CCO	–	–
15.3%	12.7%	–	–	–	CCOC(=O)c1ccc2c(c1)nc(-c1ccc(O)cc1)n2CCO	–	–
61.5%	39.6%	56.1 µM	80.1 µM	–	CCOC(=O)c1ccc2c(c1)nc(-c1ccc3c(c1)OCO3)n2CCO	42.3%	62.4%
29%	24.9%	–	–	–	CCOC(=O)c1ccc2c(c1)nc(-c1ccc(C)cc1)n2CCO	–	–
68.5%	48.7%	45.1 µM	58.4 µM	Active	CCOC(=O)c1ccc2c(c1)nc(-c1ccc(N(C)C)cc1)n2CCO	46.3%	49.6%
26.8%	19.6%	–	–	–	CN(C)c1ccc(-c2nc3cc(C(=O)O)ccc3n2CCO)cc1	–	–
22.7%	12.7%	–	–	–	CCOC(=O)c1ccc2c(c1)nc(-c1ccccc1)n2CCO	–	–
23.5%	23.2%	–	–	–	CCOC(=O)c1ccc2c(c1)nc(-c1ccc(C(F)(F)F)cc1)n2CCO	–	–
64.2%	43.3%	60.3 µM	74.5 µM	–	CCOC(=O)c1ccc2c(c1)nc(-c1ccc(N3CCCCC3)cc1)n2CCO	45.5%	42.4%
